Experimental data from different studies.
Compare with care: the assays were run in different laboratories.
PDK2: [Pyruvate dehydrogenase (acetyl-transferring)] kinase isozyme 2, mitochondrial (PDK2, Homo sapiens, UniProt Q15119)
GSK3B: Glycogen synthase kinase-3 beta (GSK3B, Homo sapiens, UniProt P49841)
PTGS2: Prostaglandin G/H synthase 2 (PTGS2, Ovis aries, UniProt P79208)
AVPR1A: Vasopressin V1a receptor (AVPR1A, Homo sapiens, UniProt P37288)

With `CN1CC(Oc2cnc(C#N)cc2-c2ccn3nc(NC(=O)C4CC4)cc3c2)C1` the inhibition was 17% (PDK2; enzyme activity, inhibitor; 1 µM).
`O=C(c1ccc(Cl)cc1)N(Cc1ccccc1)C1CCCCC1` gave an inhibition of 18.7% (Motilin receptor (MLNR, Homo sapiens, UniProt O43193); cell-free assay; 10 µM).
For `C[C@@H]1CN(c2c(F)c(N)c3c(=O)c(C(=O)O)cn(C4CC4)c3c2F)C[C@H](C)N1`, the inhibition was 14% (GSK3B; enzyme activity, inhibitor, ADP detection; 100 µM).
`O=c1c(O[C@@H]2O[C@H](CO)[C@@H](O)[C@H](O)[C@H]2O)c(-c2ccc(O)cc2)oc2cc(O[C@@H]3O[C@H](CO)[C@@H](O)[C@H](O)[C@H]3O)cc(O)c12` gave an inhibition of 54.8% (PTGS2; enzyme activity, inhibitor, absorbance; 50 µM).
`COc1cc([C@@H]2c3cc4c(cc3[C@@H](O[C@@H]3O[C@@H]5CO[C@@H](C)O[C@H]5[C@H](O)[C@H]3O)[C@H]3COC(=O)[C@H]23)OCO4)cc(OC)c1O` has an inhibition of 15.4% (GSK3B; enzyme activity, inhibitor, ADP detection; 100 µM).
`CN(C)C1CCN(CC#Cc2nn(C3CCCC3)c3nc(NCc4ccccc4)ncc23)C1` (stereo not shown) has an inhibition of -2% (MAP kinase-activated protein kinase 2 (MAPKAPK2, Homo sapiens, UniProt P49137); enzyme activity, inhibitor, FRET; 0.1 µM).
`CC/C(=N\NC(=O)NCc1cccc(O)c1)c1ccc(O)c(C)c1O` gave an inhibition of -2.1% (PDK2; enzyme activity, inhibitor; 0.1 µM).
The inhibition of `CC[C@H]1C(=O)OC[C@@H]1Cc1cncn1C.O=[N+]([O-])O` is reported as 28.2% (GSK3B; enzyme activity, inhibitor, ADP detection; 100 µM).
`O=c1c(O)c(-c2ccc(O)cc2)oc2cc(O)cc(O)c12` gave an inhibition of 52.2% (PTGS2; enzyme activity, inhibitor, absorbance; 50 µM).
`COc1cc(NC(C)=O)c(Cl)cc1C(=O)Nc1nccs1` gave an inhibition of -0.8% (AVPR1A; cell-free assay; 10 µM).
The inhibition of `O=C([O-])c1ccccc1-c1c2cc(I)c(=O)c(I)c-2oc2c(I)c([O-])c(I)cc12.[Na+].[Na+]` is reported as 87.5% (GSK3B; enzyme activity, inhibitor, ADP detection; 100 µM).
The inhibition of `O=C1N=C(N2CCCCN2)S/C1=C\c1ccc(F)cc1O` is reported as under 10% (AVPR1A; ligand displacement, radioligand; 10 µM).
The inhibition of `Ic1cccc2cnccc12` is reported as 2% (Protein mono-ADP-ribosyltransferase TIPARP (TIPARP, Homo sapiens, UniProt Q7Z3E1); enzyme activity, inhibitor; 10 µM).
`O=c1c(O)c(-c2ccc(O)cc2)oc2cc(O[C@@H]3O[C@H](CO)[C@@H](O)[C@H](O)[C@H]3O)cc(O)c12` gave an inhibition of 66.3% (PTGS2; enzyme activity, inhibitor, absorbance; 50 µM).
The inhibition of `Oc1cccc(Nc2nc(-c3ccc(F)cc3F)cs2)c1` is reported as 1.2% (AVPR1A; cell-free assay; 10 µM).
With `O=C1OC(CN2CCOCC2)CN1/N=C/c1ccc([N+](=O)[O-])o1` (stereo not shown) the inhibition was 20.2% (GSK3B; enzyme activity, inhibitor, ADP detection; 100 µM).
`CS(=O)(=O)Nc1cccc(-c2csc(NC(=O)CSc3nc4nccnc4c(=O)n3CCc3ccccc3)n2)c1` has an inhibition of -5% (Phosphatidylinositol 4-kinase type 2-beta (PI4K2B, Homo sapiens, UniProt Q8TCG2); enzyme activity, inhibitor; 10 µM).
With `Cc1c(C(N)=O)cc([N+](=O)[O-])cc1[N+](=O)[O-]` the inhibition was 17.1% (GSK3B; enzyme activity, inhibitor, ADP detection; 100 µM).
With `CNc1cc(Oc2cc(C(=O)Nc3cc(N4CCN(C)CC4)cc(C(F)(F)F)c3)ccc2C)ncn1` the inhibition was -98.4% (1-phosphatidylinositol 3-phosphate 5-kinase (PIKFYVE, Homo sapiens, UniProt Q9Y2I7); target engagement in cells, inhibitor, chemoproteomics; Huh-7; 1 µM).
